Key:
[1] = molecular target: T1, ATP-dependent translocase ABCB1 (Homo sapiens, UniProt P08183); assay: Modulation of ABCB1 (unknown origin) expressed in mouse L5178Y-MDR cells assessed as multidrug resistance reversing activity by measuring fluorescence activity ratio at 20 uM by rhodamine-123 accumulation based flow cytometry (reference value: 1.1 No unit); type: cell-based
[2] = molecular target: T1, ATP-dependent translocase ABCB1; assay: Modulation of ABCB1 (unknown origin) expressed in mouse L5178Y-MDR cells assessed as multidrug resistance reversing activity by measuring fluorescence activity ratio at 0.2 uM by rhodamine-123 accumulation based flow cytometry (reference value: 1.1 No unit); type: cell-based
[3] = molecular target: T1, ATP-dependent translocase ABCB1; assay: Modulation of ABCB1 (unknown origin) expressed in mouse L5178Y-MDR cells assessed as multidrug resistance reversing activity by measuring fluorescence activity ratio at 2 uM by rhodamine-123 accumulation based flow cytometry (reference value: 1.1 No unit); type: cell-based
[4] = Antiproliferative activity against mouse L5178Y cells by MTT assay; type: cell-based; conditions: read-out: ID50 (the source's name)
Method in brief: (§1)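 MTT assay on parental L5178 mouse T-lymphoma cells and a subline transfected with pHa MDR1/A retrovirus (human ABCB1) and selected with colchicine. Cells were exposed to increasing concentrations from 0.26 to 133 μM. Other handling followed earlier reports.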

[5] = Antiproliferative activity against mouse L5178Y cells transfected with ABCB1 by MTT assay; type: ADME, cell-based; conditions: read-out: ID50 (the source's name); method in brief: as §1

T1 sequence (P08183 whole entry): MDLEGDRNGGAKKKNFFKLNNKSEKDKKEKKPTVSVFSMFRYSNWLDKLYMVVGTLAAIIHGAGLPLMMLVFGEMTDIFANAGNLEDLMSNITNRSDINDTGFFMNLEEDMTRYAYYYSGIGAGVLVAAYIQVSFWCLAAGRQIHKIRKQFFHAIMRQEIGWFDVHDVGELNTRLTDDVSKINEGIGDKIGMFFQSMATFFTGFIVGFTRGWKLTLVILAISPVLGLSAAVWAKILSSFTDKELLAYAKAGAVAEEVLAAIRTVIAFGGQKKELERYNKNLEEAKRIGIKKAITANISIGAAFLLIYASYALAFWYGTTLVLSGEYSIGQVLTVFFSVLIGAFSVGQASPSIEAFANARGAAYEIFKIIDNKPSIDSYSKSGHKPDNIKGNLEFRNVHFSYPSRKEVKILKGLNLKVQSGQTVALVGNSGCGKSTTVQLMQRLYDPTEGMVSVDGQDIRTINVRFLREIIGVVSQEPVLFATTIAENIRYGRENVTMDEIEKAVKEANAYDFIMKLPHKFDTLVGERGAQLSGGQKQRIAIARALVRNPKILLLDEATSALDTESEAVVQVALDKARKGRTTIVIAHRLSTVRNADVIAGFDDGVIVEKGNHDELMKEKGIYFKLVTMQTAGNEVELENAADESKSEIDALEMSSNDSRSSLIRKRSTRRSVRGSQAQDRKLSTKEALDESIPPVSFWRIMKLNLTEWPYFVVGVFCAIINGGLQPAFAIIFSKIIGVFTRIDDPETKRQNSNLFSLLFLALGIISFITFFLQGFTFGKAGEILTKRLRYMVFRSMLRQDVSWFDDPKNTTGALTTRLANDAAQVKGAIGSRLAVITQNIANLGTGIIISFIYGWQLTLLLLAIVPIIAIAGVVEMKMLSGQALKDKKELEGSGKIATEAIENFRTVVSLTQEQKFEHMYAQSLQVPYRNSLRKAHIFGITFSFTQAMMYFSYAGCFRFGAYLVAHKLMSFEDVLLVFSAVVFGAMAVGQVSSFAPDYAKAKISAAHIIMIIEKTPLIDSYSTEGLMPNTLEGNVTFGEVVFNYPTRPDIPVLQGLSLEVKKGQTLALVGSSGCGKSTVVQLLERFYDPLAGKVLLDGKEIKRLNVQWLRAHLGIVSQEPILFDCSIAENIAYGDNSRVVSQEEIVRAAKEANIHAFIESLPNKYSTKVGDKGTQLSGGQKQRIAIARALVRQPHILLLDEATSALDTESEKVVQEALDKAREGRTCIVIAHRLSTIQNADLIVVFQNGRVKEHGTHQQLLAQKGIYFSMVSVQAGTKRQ

Ratio [1] | Ratio [2] | Ratio [3] | SMILES | GI50 [4] [µM] | GI50 [5] [µM]
105.5 | 5.9 | 76.7 | CC(C)=CC(=O)C[C@@H](C)[C@H]1CC[C@@]2(C)[C@@H]3C(=O)[C@@H]4C(C)(C)[C@@]45C(=O)CC[C@H]5[C@]3(C)CC[C@]12C | > 100 | > 100
87.5 | 1.4 | 14.2 | CC(=O)C[C@@H](C)[C@H]1CC[C@@]2(C)[C@@H]3C(=O)[C@@H]4C(C)(C)[C@@]45C(=O)CC[C@H]5[C@]3(C)CC[C@]12C | 72.2 | 68.3
117.7 | 3.1 | 62.2 | C=C(C)/C=C/C[C@@H](C)[C@H]1CC[C@@]2(C)[C@@H]3C(=O)[C@@H]4C(C)(C)[C@@]45C(=O)CC[C@H]5[C@]3(C)CC[C@]12C | 20.7 | 37.6

From ChEMBL document CHEMBL4387787, “Cucurbalsaminones A-C, Rearranged Triterpenoids with a 5/6/3/6/5-Fused Pentacyclic Carbon Skeleton from Momordica balsamina, as Multidrug Resistance Reversers” (J Nat Prod, 2019)
